The nature of assay [1]: Ratio of average life span of compound-treated mice (100 mg/kg, ip, 3 days) to that of mice treated with chloroquine (T/C-CQ). The format is functional. The method in brief:
(§1)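 Swiss albino mice (male, 4 weeks, ~25 g) inoculated ip with 10^7 P. berghei ANKA parasitized erythrocytes (day 0). Test compound 100 mg/kg/day ip in DMSO, days 1–3, three mice per compound. Control infected groups: DMSO or 4'-butoxy-2,4-dimethoxychalcone (100 mg/kg in DMSO, ip, days 1–3), or chloroquine (52 mg/kg ip in 0.5% Tween buffer pH 7.4, day 1). Survival followed; ratio of mean life spans.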

Assay [2] deals with Mus musculus. The assay is described as follows: Ratio of average life span of compound-treated mice (100 mg/kg, ip, 3 days) to that of mice receiving DMSO (T/C-untreated). The format is functional. The method in brief: as §1
Assay [3] relates to Mus musculus. As to the kind of experiment: Ratio of average life span of compound-treated mice (100 mg/kg, ip, 3 days) to that of mice treated with 4''-butoxy-2,4-dimethoxychalcone (comp.41). The format is functional. The method in brief: as §1
For assay [4], the system named is Plasmodium falciparum. The assay is described as follows: Inhibition of [3H]hypoxanthine incorporation in Plasmodium falciparum K1. The format is functional, organism-based. Conditions: Plasmodium falciparum, 48 h. The method in brief:
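K1 (chloroquine-resistant) parasites cultured in RPMI-1640 with 5% sodium bicarbonate and 10% type O human serum. DMSO stocks were serially diluted 10-fold in medium, covering a 10^6-fold range. Infected erythrocytes at 1–2% parasitemia and 1.5% hematocrit were incubated at 37 °C in a candle jar for 24 h. [3H]hypoxanthine was then added for a further 24 h, cells harvested and scintillation counted. IC50 from nonlinear logistic fit versus untreated control.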

The structures appear in SMILES notation.

As a reminder, the IC50 is the midpoint of a concentration-inhibition curve. Lower therefore signals greater potency. As for `COc1ccc(C(=O)/C=C/c2ccc(F)cc2F)c(OC)c1`, the T/C-CQ in assay [1] is reported as 0.52. In addition, the T/C untreated in assay [2] is on record as 1.04. The “T/C 41” value in assay [3] stood at 1.04. For the same molecule, in assay [4], the IC50 is 6.2 µM.
Take `CCc1ccc(/C=C/C(=O)c2ccc(OC)cc2OC)cc1`: the T/C-CQ in assay [1] is 1.18. The T/C untreated in assay [2] came out at 2.33. In assay [3], the “T/C 41” value was 2.33. In assay [4], the midpoint of inhibition, the IC50, lay at 2.4 µM.
For the molecule `COc1ccc(C(=O)/C=C/c2ccc(F)cc2)c(OC)c1OC`, in assay [1], the T/C-CQ was determined as 0.69. The T/C untreated in assay [2] is reported as 1.37. The “T/C 41” value in assay [3] was found to be 1.37. For the same molecule, in assay [4], the IC50 came out at 9.5 µM.
`O=C(/C=C/c1ccc(Cl)cc1)c1ccc(O)cc1O`: in assay [1], the T/C-CQ is 0.71. The T/C untreated in assay [2] was found to be 1.41. The “T/C 41” value in assay [3] is given as 1.48. 12.3 µM corresponded to half-maximal inhibition in assay [4] (IC50).
With `COc1ccc(C(=O)/C=C/c2ccc(Cl)cc2Cl)c(OC)c1OC`, in assay [1], the T/C-CQ is given as 0.48. For the same molecule, the T/C untreated in assay [2] is listed as 0.94. Further, the “T/C 41” value in assay [3] was found to be 0.94. Also, the IC50 in assay [4] was 5.4 µM.
For the molecule `COc1ccc(C(=O)/C=C/c2ccc(Cl)c(Cl)c2)c(OC)c1OC`, in assay [1], the T/C-CQ was determined as 0.8. Moreover, the T/C untreated in assay [2] amounted to 1.47. Besides, the “T/C 41” value in assay [3] is reported as 1.53. For the same molecule, in assay [4], 14.5 µM corresponded to half-maximal inhibition (IC50).
Regarding `O=C(/C=C/c1ccccn1)c1ccc(O)cc1`, the T/C-CQ in assay [1] amounted to 0.49. In addition, the T/C untreated in assay [2] stood at 0.99. The “T/C 41” value in assay [3] was 1.03. The IC50 in assay [4] is 16.3 µM.
For `COc1ccc(C(=O)/C=C/c2ccc(OC)cc2OC)cc1`, the T/C-CQ in assay [1] stood at 0.46. Moreover, the T/C untreated in assay [2] is given as 0.92. Also, the “T/C 41” value in assay [3] is 0.97. Moreover, the IC50 in assay [4] was determined as 6.4 µM.
`COc1ccc(/C=C/C(=O)c2ccc(OC)cc2OC)c(OC)c1`: the T/C-CQ in assay [1] is on record as 0.5. Also, in assay [2], the T/C untreated was found to be 0.98. For the same molecule, in assay [3], the “T/C 41” value is listed as 0.98. Also, the IC50 in assay [4] was 2.1 µM.
As for `O=C(/C=C/c1cnc2ccccc2c1)c1ccc(O)cc1O`, the T/C-CQ in assay [1] was 0.77. Moreover, the T/C untreated in assay [2] came out at 1.08. The “T/C 41” value in assay [3] is 1.11. The same molecule yielded an IC50 in assay [4] of 16.1 µM.
As to `O=C(/C=C/c1ccc2ccccc2c1)c1ccc(O)cc1O`, the T/C-CQ in assay [1] was found to be 1.05. Further, the T/C untreated in assay [2] worked out at 1.91. In assay [3], the “T/C 41” value turned out to be 1.2. The IC50 in assay [4] turned out to be 20 µM.
For `COc1ccc(C(=O)/C=C/c2cnc3ccccc3c2)c(OC)c1`, the T/C-CQ in assay [1] came to 0.65. In assay [2], the T/C untreated came to 1.29. Further, the “T/C 41” value in assay [3] was found to be 1.29. This molecule yielded an IC50 in assay [4] of 2.2 µM.

These data come from ChEMBL document CHEMBL1134841, “Antimalarial alkoxylated and hydroxylated chalcones [corrected]: structure-activity relationship analysis” (J Med Chem, 2001).
